Assay results: ChEMBL document CHEMBL2390835, “Synthesis and antimalarial testing of neocryptolepine analogues: addition of ester function in SAR study of 2,11-disubstituted indolo[2,3-b]quinolines” (Eur J Med Chem, 2013)
One block for each compound: values may come before it.

Legend:
[1] = Inhibition of beta-haematin formation after 5 to 6 hrs by UV-vis spectamax plate reader analysis; assay type: functional
How it was run: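 Detergent-mediated assay: compounds from DMSO stocks (20, 2, 0.4 mM) in duplicate, 0–1000 µM final. Added water and NP-40, then haematin at 100 µM final in 0.5 M acetate buffer pH 4.8. Incubated at 37 °C for 5–6 h. Pyridine added to 5% v/v final in HEPES pH 7.4 with acetone. Haem–pyridine absorbance read (405 nm). IC50 from sigmoidal fits.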

Plasmodium falciparum [2] = experiment: Resistance index, ratio of IC50 for chloroquine-resistant erythrocytic stage of Plasmodium falciparum K1 to IC50 for chloroquine-sensitive erythrocytic stage of Plasmodium falciparum NF54; assay type: functional
[3] = Selectivity index, ratio of IC50 for rat L6 cells to IC50 for chloroquine-resistant erythrocytic stage of Plasmodium falciparum K1; assay type: toxicity, cell-based; conditions: read-out: Ratio IC50
How it was run: (§1)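 IC50 in rat L6 skeletal myoblasts divided by the antiplasmodial IC50 for the named strain. L6 cells were seeded at 4000 per well in RPMI 1640 with L-glutamine and 10% FBS and exposed to eleven 3-fold dilutions from 100 to 0.002 µg/mL for 70 h. Alamar Blue was then added for 2 h and fluorescence read at ex 536 / em 588 nm. IC50 by linear regression of the sigmoidal curves.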

Plasmodium falciparum [4] = experiment: Antimalarial activity against chloroquine-resistant erythrocytic stage of Plasmodium falciparum K1 infected in human red blood cells assessed as growth inhibition after 48 hrs by [3H]-hypoxanthine incorporation assay; assay type: functional, organism-based
How it was run: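 Erythrocytic P. falciparum in RPMI 1640 without hypoxanthine, with HEPES, NaHCO3, neomycin, Albumax, and human A+ red cells at 2.5% haematocrit and 0.3% parasitaemia. Compounds from a 10 mg/mL DMSO stock, eleven 3-fold dilutions from 100 to 0.002 µg/mL. Incubated 48 h at 37 °C (4% CO2, 3% O2), then 3H-hypoxanthine added for 24 h more. Cells harvested and counted by scintillation. IC50 by linear regression of the sigmoidal curves, mean of two independent assays.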

[5] = Selectivity index, ratio of IC50 for rat L6 cells to IC50 for chloroquine-sensitive erythrocytic stage of Plasmodium falciparum NF54; assay type: toxicity, cell-based; conditions: read-out: Ratio IC50; how it was run: as §1
L6 = experiment: Cytotoxicity against rat L6 cells assessed as growth inhibition after 70 hrs by Alamar blue staining-based inverted microscopic analysis; assay type: cell-based; conditions: L6, 70 h
How it was run: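 L6 rat skeletal myoblasts, 4000 cells/well in RPMI 1640 with 1% L-glutamine (200 mM) and 10% FBS. Eleven 3-fold dilutions spanning 100 to 0.002 µg/mL. After 70 h, Alamar Blue added for 2 h more. Fluorescence read at ex 536/em 588 nm. IC50 from sigmoidal dose–inhibition curves by linear regression.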

Plasmodium falciparum [6] = experiment: Antimalarial activity against chloroquine-sensitive erythrocytic stage of Plasmodium falciparum NF54 infected in human red blood cells assessed as growth inhibition after 72 hrs by [3H]-hypoxanthine incorporation assay
[7] = Solubility of the compound in water; assay type: physicochemical; conditions: buffer
Plasmodium berghei [8] = experiment: Antimalarial activity against Plasmodium berghei infected in Swiss mouse assessed as reduction in parasitaemia at 20 mg/kg, ip administered for 4 days measured on day 7 by FACS analysis relative to control; assay type: functional; parameters: scale not given: the % may be the effect or the level left; conditions: route intraperitoneal
How it was run: (§2)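 Intraperitoneal dosing at 20 mg/kg daily for four consecutive days. Parasitaemia read on day 4 and day 7. Activity is the difference between mean percent parasitaemia of the control group (n = 5 mice) and the treated group, expressed as a percent of control.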

Plasmodium berghei [9] = experiment: Antimalarial activity against Plasmodium berghei infected in Swiss mouse assessed as reduction in parasitaemia at 20 mg/kg, ip administered for 4 days measured on day 4 post last dose by FACS analysis relative to control; assay type: functional; parameters: scale not given: the % may be the effect or the level left; conditions: route intraperitoneal; how it was run: as §2
MRC5 = experiment: Cytotoxicity against human MRC5 cells assessed as growth inhibition; assay type: cell-based

SMILES: COC(=O)c1ccc2c(c1)c(NCCCN)c1c3cc(Br)ccc3nc-1n2C
IC50 [1]: 10200 nM
Ratio IC50 (Plasmodium falciparum [2]): 3.5
selectivity ratio [3]: 66
IC50 (Plasmodium falciparum [4]): 15.9 nM
selectivity ratio [5]: 232
IC50 (L6): 1050 nM
IC50 (Plasmodium falciparum [6]): 4.54 nM

solubility [7]: soluble
SMILES: CN(C)CCCNc1c2c3cc(C(=O)O)ccc3nc-2n(C)c2ccccc12
selectivity ratio [5]: 30.6
IC50 (L6): 66200 nM
IC50 (Plasmodium falciparum [6]): 2160 nM

SMILES: COC(=O)c1ccc2nc3n(C)c4ccc(C(=O)OC)cc4c(NCCCN)c-3c2c1
IC50 [1]: 13000 nM
Ratio IC50 (Plasmodium falciparum [2]): 1.25
selectivity ratio [3]: 117
IC50 (Plasmodium falciparum [4]): 11.9 nM
selectivity ratio [5]: 146
IC50 (L6): 1390 nM
IC50 (Plasmodium falciparum [6]): 9.52 nM

IC50 [1]: 106000 nM
SMILES: COC(=O)c1ccc2nc3n(C)c4ccccc4c(N4CCCN(C)CC4)c-3c2c1
selectivity ratio [5]: 8.25
IC50 (L6): 6190 nM
IC50 (Plasmodium falciparum [6]): 750 nM

SMILES: COC(=O)c1ccc2c(c1)c(NCCCNC(=O)Nc1ccccc1)c1c3ccccc3nc-1n2C
IC50 [1]: 23000 nM
Ratio IC50 (Plasmodium falciparum [2]): 13.5
selectivity ratio [3]: 13.4
IC50 (Plasmodium falciparum [4]): 56.1 nM
selectivity ratio [5]: 181
IC50 (L6): 754 nM
IC50 (Plasmodium falciparum [6]): 4.16 nM

SMILES: COC(=O)c1ccc2c(c1)c(NCCCNC(=S)Nc1ccccc1)c1c3ccccc3nc-1n2C
IC50 [1]: 15700 nM
Ratio IC50 (Plasmodium falciparum [2]): 8.89
selectivity ratio [3]: 36.1
IC50 (Plasmodium falciparum [4]): 16.1 nM
selectivity ratio [5]: 321
IC50 (L6): 581 nM
IC50 (Plasmodium falciparum [6]): 1.81 nM

SMILES: COC(=O)c1ccc2nc3n(C)c4ccccc4c(NCCCN)c-3c2c1
Activity (Plasmodium berghei [8]): 72.5%
Activity (Plasmodium berghei [9]): 33.4%
IC50 [1]: 48900 nM
Ratio IC50 (Plasmodium falciparum [2]): 1.22
selectivity ratio [3]: 7.19
IC50 (Plasmodium falciparum [4]): 30.3 nM
selectivity ratio [5]: 8.79
IC50 (L6): 218 nM
IC50 (Plasmodium falciparum [6]): 24.8 nM

IC50 [1]: 51500 nM
SMILES: COC(=O)c1ccc2nc3n(C)c4ccccc4c(NCCN(C)C)c-3c2c1
selectivity ratio [5]: 7.41
IC50 (L6): 315 nM
IC50 (Plasmodium falciparum [6]): 42.5 nM

SMILES: Cn1c2nc3ccc(Br)cc3c-2c(NCCCNC(=O)Nc2ccccc2)c2cc(Cl)ccc21
IC50 [1]: 17800 nM
Ratio IC50 (Plasmodium falciparum [2]): 3
selectivity ratio [3]: 24.3
IC50 (Plasmodium falciparum [4]): 16.8 nM
selectivity ratio [5]: 73
IC50 (L6): 408 nM
IC50 (Plasmodium falciparum [6]): 5.59 nM

SMILES: COC(=O)c1ccc2nc3n(C)c4ccc(C(=O)OC)cc4c(NCCCNC(=O)Nc4ccccc4)c-3c2c1
IC50 [1]: 4600 nM
Ratio IC50 (Plasmodium falciparum [2]): 2.44
selectivity ratio [3]: 650
IC50 (Plasmodium falciparum [4]): 40.8 nM
selectivity ratio [5]: 1590
IC50 (L6): 26500 nM
IC50 (Plasmodium falciparum [6]): 16.7 nM

IC50 [1]: 55500 nM
SMILES: COC(=O)c1ccc2nc3n(C)c4ccccc4c(N4CCOCC4)c-3c2c1
selectivity ratio [5]: 2.15
IC50 (L6): 3810 nM
IC50 (Plasmodium falciparum [6]): 1770 nM

solubility [7]: soluble
SMILES: Cn1c2nc3ccc(C(=O)O)cc3c-2c(NCCCN)c2ccccc21
selectivity ratio [5]: 66.8
IC50 (L6): 113000 nM
IC50 (Plasmodium falciparum [6]): 1690 nM

SMILES: Cn1c2nc3ccccc3c-2c(NCCCN)c2ccccc21
selectivity ratio [5]: 3.5

SMILES: COC(=O)c1ccc2nc3n(C)c4ccccc4c(NCCCNC(=S)Nc4ccccc4)c-3c2c1
IC50 [1]: 10800 nM
Ratio IC50 (Plasmodium falciparum [2]): 10.7
selectivity ratio [3]: 43.8
IC50 (Plasmodium falciparum [4]): 64.4 nM
selectivity ratio [5]: 467
IC50 (L6): 2820 nM
IC50 (Plasmodium falciparum [6]): 6.03 nM

IC50 [1]: 18400 nM
SMILES: CCN(CC)CCCC(C)Nc1ccnc2cc(Cl)ccc12 (configuration not stated) [CHLOROQUINE]

SMILES: COC(=O)c1ccc2nc3n(C)c4ccccc4c(NCCCCN)c-3c2c1
selectivity ratio [5]: 7.81
IC50 (L6): 436 nM
IC50 (Plasmodium falciparum [6]): 55.8 nM

SMILES: COC(=O)c1ccc2nc3n(C)c4ccc(Cl)cc4c(NCCCN)c-3c2c1
IC50 [1]: 25400 nM
Ratio IC50 (Plasmodium falciparum [2]): 2.67
selectivity ratio [3]: 21.1
IC50 (Plasmodium falciparum [4]): 20.2 nM
selectivity ratio [5]: 56.4
IC50 (L6): 427 nM
IC50 (Plasmodium falciparum [6]): 7.57 nM

SMILES: COC(=O)c1ccc2nc3n(C)c4ccccc4c(NCCCNC(=O)Nc4ccccc4)c-3c2c1
IC50 [1]: 12800 nM
Ratio IC50 (Plasmodium falciparum [2]): 4.71
selectivity ratio [3]: 37.7
IC50 (Plasmodium falciparum [4]): 68.4 nM
selectivity ratio [5]: 178
IC50 (L6): 2580 nM
IC50 (Plasmodium falciparum [6]): 14.5 nM

SMILES: COC(=O)c1ccc2nc3n(C)c4ccc(C(=O)OC)cc4c(NCCCNC(=S)Nc4ccccc4)c-3c2c1
IC50 [1]: 7500 nM
Ratio IC50 (Plasmodium falciparum [2]): 3.5
selectivity ratio [3]: 12.4
IC50 (Plasmodium falciparum [4]): 50.4 nM
selectivity ratio [5]: 43.5
IC50 (L6): 627 nM
IC50 (Plasmodium falciparum [6]): 14.4 nM

IC50 [1]: 62500 nM
SMILES: COC(=O)c1ccc2nc3n(C)c4ccccc4c(NCCCN(C)C)c-3c2c1
selectivity ratio [5]: 8.05
IC50 (L6): 268 nM
IC50 (Plasmodium falciparum [6]): 33.3 nM

SMILES: COC(=O)c1ccc2nc3n(C)c4ccc(Cl)cc4c(NCCCNC(=O)Nc4ccccc4)c-3c2c1
IC50 [1]: 14900 nM
Ratio IC50 (Plasmodium falciparum [2]): 1.71
selectivity ratio [3]: 143
IC50 (Plasmodium falciparum [4]): 23.3 nM
selectivity ratio [5]: 246
IC50 (L6): 3340 nM
IC50 (Plasmodium falciparum [6]): 13.6 nM

SMILES: COC(=O)c1ccc2c(c1)c(NCCCNC(=O)Nc1ccccc1)c1c3cc(Br)ccc3nc-1n2C
IC50 [1]: 10100 nM
Ratio IC50 (Plasmodium falciparum [2]): 2.75
selectivity ratio [3]: 56.9
IC50 (Plasmodium falciparum [4]): 19.7 nM
selectivity ratio [5]: 157
IC50 (L6): 1120 nM
IC50 (Plasmodium falciparum [6]): 7.15 nM

SMILES: COC(=O)c1ccc2c(c1)c(NCCCN)c1c3ccccc3nc-1n2C
Activity (Plasmodium berghei [8]): 72.5%
Activity (Plasmodium berghei [9]): 33.4%
IC50 [1]: 104000 nM
Ratio IC50 (Plasmodium falciparum [2]): 2.67
selectivity ratio [3]: 15.2
IC50 (Plasmodium falciparum [4]): 22.1 nM
selectivity ratio [5]: 40.7
IC50 (L6): 337 nM
IC50 (Plasmodium falciparum [6]): 8.28 nM

solubility [7]: soluble
SMILES: CN(C)CCNc1c2c3cc(C(=O)O)ccc3nc-2n(C)c2ccccc12
selectivity ratio [5]: 7.84
IC50 (L6): 20000 nM
IC50 (Plasmodium falciparum [6]): 2550 nM

SMILES: Cn1c2nc3ccccc3c-2cc2ccccc21 [NEOCRYPTOLEPINE]
Ratio IC50 (Plasmodium falciparum [2]): 1.07
selectivity ratio [3]: 1.88
selectivity ratio [5]: 2

IC50 [1]: 16000 nM
SMILES: COC(=O)c1ccc2nc3n(C)c4ccc(Br)cc4c(NCCCNC(=O)Nc4ccccc4)c-3c2c1
selectivity ratio [5]: 837
IC50 (L6): 6740 nM
IC50 (Plasmodium falciparum [6]): 8.05 nM

SMILES: Cn1c2nc3ccccc3c-2cc2cc(Br)ccc21
IC50 (MRC5): > 32000 nM

IC50 [1]: 123000 nM
SMILES: COC(=O)c1ccc2nc3n(C)c4ccccc4c(NCCCO)c-3c2c1
IC50 (L6): 639 nM
IC50 (Plasmodium falciparum [6]): 278 nM

IC50 [1]: 11500 nM
SMILES: COC(=O)c1ccc2nc3n(C)c4ccc(Br)cc4c(NCCCN)c-3c2c1
selectivity ratio [5]: 361
IC50 (L6): 819 nM
IC50 (Plasmodium falciparum [6]): 2.27 nM

SMILES: Cn1c2nc3ccc(Br)cc3c-2c(NCCCN)c2cc(Cl)ccc21
IC50 [1]: 30100 nM
Ratio IC50 (Plasmodium falciparum [2]): 8.89
selectivity ratio [3]: 20.9
IC50 (Plasmodium falciparum [4]): 19.2 nM
selectivity ratio [5]: 186
IC50 (L6): 401 nM
IC50 (Plasmodium falciparum [6]): 2.16 nM
